Structures are written as SMILES.

Series [1] can be described thus: Stability of the compound in human plasma at 22 MBq/mL up to 120 mins. It is filed as ADME, cell-free. Conditions: read-out: Stability; call rule not given here. An outline of the steps: (§1)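 Radiotracer at 22 MBq/mL incubated in human or rat plasma at 37 °C; sampled at 0, 30, 60, 90 and 120 min. Proteins precipitated with MeOH and centrifuged. Supernatant analysed by radio-HPLC and by radio-TLC (BuOH/AcOH/H2O 12:3:5). Intact tracer expressed as % of the 0 min sample.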

Series [2] can be described thus: (§2) Stability of the compound in rat plasma at 22 MBq/mL up to 120 mins. Type of series: ADME, cell-free. Conditions: read-out: Stability. An outline of the steps: as §1
The test system of series [3] is DU-145. The series can be described thus: Cellular uptake in human DU145 cells at 0.2 MBq up to 60 mins by gamma counting in presence of FET. It is filed as ADME, cell-based. Conditions: du-145, 1 h.
Series [4] relates to NCI-H460. Briefly: Cellular uptake in human NCI-H460 cells at 0.2 MBq up to 60 mins by gamma counting in presence of FET. It is filed as ADME, cell-based. Particulars: nci-h460, 1 h.
In series [5] the test system is A549. The series can be described thus: Cellular uptake in human A549 cells at 0.2 MBq up to 60 mins by gamma counting in presence of FET. Conditions: a549, 1 h. It is filed as ADME, cell-based.
The subject of series [6] is DU-145. Briefly: Cellular uptake in human DU145 cells at 0.2 MBq up to 60 mins by gamma counting in presence of L-3-FCBT. Conditions: du-145, 1 h. It is filed as ADME, cell-based.
Series [7] deals with NCI-H460. Briefly: Cellular uptake in human NCI-H460 cells at 0.2 MBq up to 60 mins by gamma counting in presence of L-3-FCBT. Type of series: ADME, cell-based. Conditions: nci-h460, 1 h.
Series [8] relates to A549. The series can be described thus: Cellular uptake in human A549 cells at 0.2 MBq up to 60 mins by gamma counting in presence of L-3-FCBT. It is filed as ADME, cell-based. Conditions: a549, 1 h.
Series [9] deals with DU-145. The series can be described thus: Cellular uptake in human DU145 cells assessed per 1-'5 cells at 0.2 MBq after 60 mins by gamma counting. It is filed as ADME, cell-based. Particulars: du-145, 1 h. An outline of the steps:
(§3)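 Sub-confluent cells seeded 1–2 days earlier (A549 and DU145 in DMEM + 10% FBS; NCI-H460 in DMEM/F-12 + 10% FBS). Washed with PBS, then incubated with 0.2 MBq radiotracer per well in PBS + 0.1% BSA (8% EtOH) at 37 °C, 5% CO2, for 10, 20, 30 and 60 min. Washed, lysed in 1 M NaOH and gamma-counted. Expressed as % applied dose per 10^5 cells, decay-corrected, in triplicate.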

The test system of series [10] is NCI-H460. Briefly: Cellular uptake in human NCI-H460 cells assessed per 1-'5 cells at 0.2 MBq after 60 mins by gamma counting. It is filed as ADME, cell-based. Particulars: nci-h460, 1 h. An outline of the steps: as §3
Series [11] relates to DU-145. The series can be described thus: Cellular uptake in human DU145 cells assessed per 1-'5 cells at 0.2 MBq after 10 mins by gamma counting. Particulars: du-145, 10 min. It is filed as ADME, cell-based. An outline of the steps:
as §3

Series [12] concerns NCI-H460. The series can be described thus: Cellular uptake in human NCI-H460 cells assessed per 1-'5 cells at 0.2 MBq after 10 mins by gamma counting. It is filed as ADME, cell-based. Particulars: nci-h460, 10 min. The method, boiled down:
as §3

Series [13] concerns A549. The series can be described thus: Cellular uptake in human A549 cells assessed per 1-'5 cells at 0.2 MBq after 30 mins by gamma counting. Type of series: ADME, cell-based. Particulars: a549, 0.5 h. The method, boiled down:
as §3

For series [14], the system named is A549. Briefly: Cellular uptake in human A549 cells assessed per 1-'5 cells at 0.2 MBq after 10 mins by gamma counting. Type of series: ADME, cell-based. Conditions: a549, 10 min. An outline of the steps:
as §3

In series [15] the test system is DU-145. The series can be described thus: Cellular uptake in human DU145 cells at 0.2 MBq by gamma counting. Conditions: TDE = time-dependent effect. Type of series: ADME, cell-based. The method, boiled down:
as §3

For series [16], the system named is NCI-H460. Briefly: Cellular uptake in human NCI-H460 cells at 0.2 MBq by gamma counting. Conditions: TDE = time-dependent effect. It is filed as ADME, cell-based. The method, boiled down:
as §3

Series [17] deals with A549. Briefly: Cellular uptake in human A549 cells at 0.2 MBq by gamma counting. It is filed as ADME, cell-based. Particulars: TDE = time-dependent effect. An outline of the steps:
as §3

Series [18] in a line: Metabolic stability in Han Wistar rat hepatocytes at 1 uM after 60 mins. It is filed as ADME, cell-based, Hepatocyte. Conditions: read-out: Stability. An outline of the steps: (§4)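 Hepatocytes isolated from Han Wistar rat liver by two-step perfusion and Percoll purification; viability by trypan blue. Incubated at 0.5×10^6 viable cells/mL in Williams' medium E + 5% FCS with 1 µM compound, shaken continuously. Aliquots taken at 2–60 min and quenched with cold methanol, frozen overnight, centrifuged. Supernatant analysed by LC-MS/MS.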

Series [19] can be described thus: Metabolic stability in Han Wistar rat hepatocytes at 1 uM after 45 mins. Conditions: read-out: Stability. Type of series: ADME, cell-based, Hepatocyte. The method, boiled down:
as §4

The nature of series [20]: Metabolic stability in Han Wistar rat hepatocytes at 1 uM after 16 mins. Particulars: read-out: Stability. Type of series: ADME, cell-based, Hepatocyte. An outline of the steps: as §4
A short description of series [21]: Metabolic stability in Han Wistar rat hepatocytes at 1 uM after 30 mins. It is filed as ADME, cell-based, Hepatocyte. Conditions: read-out: Stability. The method, boiled down: as §4
A short description of series [22]: Metabolic stability in Han Wistar rat hepatocytes at 1 uM after 8 mins. Type of series: ADME, cell-based, Hepatocyte. Particulars: read-out: Stability. An outline of the steps: as §4
The nature of series [23]: Metabolic stability in Han Wistar rat hepatocytes at 1 uM after 2 mins. Particulars: read-out: Stability. Type of series: ADME, cell-based, Hepatocyte. An outline of the steps:
as §4

Series [24] can be described thus: Lipophilicity, log D of the compound. It is filed as physicochemical. Particulars: octanol/water. The method, boiled down:
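Shake-flask logD, run manually in two vials. Compound (0.1 mg) in octanol saturated with 10 mM phosphate buffer pH 7.4, sonicated 3 min, shaken 4 min at 20 °C. Phases separated by centrifugation, then quantified by reversed-phase HPLC with UV at 254 nm by peak area.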

Series [25] in a line: Stability of the compound in human plasma at 22 MBq/mL after 5 mins. Type of series: ADME, cell-free. Conditions: read-out: Stability.
The test system of a further series is Plasma. The description is as §2. It is filed as ADME, cell-free. Conditions: 2 h. The method, boiled down:
as §1

Consider `N[C@@H](Cc1ccc(O[C@H]2C[C@@H]([18F])C2)cc1)C(=O)O`, for which the remaining at 2 h, 22 MBq/mL in [1] and in series [2] was above 99.9% each time. Also, the Drug uptake entry with DU-145 [3], in the series on NCI-H460 [4], in the series on A549 [5], with DU-145 [6], in the series on NCI-H460 [7] and in the series with A549 [8] was “Not Active” throughout. The Drug uptake with DU-145 [9] amounted to 2.1%; in the series on NCI-H460 [10] it was 2.1%; in the series on DU-145 [11], 0.7%; with NCI-H460 [12] it was 0.7%; with A549 [13] it was 5.8%; in the series with A549 [14] it was 2.8%. For the same compound, the Drug uptake result with DU-145 [15], in the series on NCI-H460 [16] and with A549 [17] was “tde” in each case.
For `N[C@@H](Cc1ccc(O[C@H]2C[C@@H](F)C2)cc1)C(=O)O`, in series [18], the remaining at 1 h, 1 µM came out at 94%. Further, the remaining at 0.75 h, 1 µM in [19] came to 95%. The remaining at 16 min, 1 µM in series [20] came to 98%. Further, the remaining at 0.5 h, 1 µM in series [21] stood at 97%. In addition, the remaining at 8 min, 1 µM in series [22] was found to be 99%. The remaining at 2 min, 1 µM in series [23] was 100%.
The logD is the decadic logarithm of the distribution of all forms, ionised or not, between an organic phase and buffer at a given pH. As to `N[C@@H](Cc1ccc(OCCF)cc1)C(=O)O` [O-(2-FLUOROETHYL)-L-TYROSINE], the logD in series [24] was -1.51.
Take `N[C@@H](Cc1ccc(OCC[18F])cc1)C(=O)O` [FLORETYROSINE F18]: the remaining at 5 min, 22 MBq/mL in [25] came to 95%. Also, the remaining at 2 h, 22 MBq/mL in series [1] was 87%. In addition, the Stability result in the series on Plasma is given as “Stable”.

Source of the values: ChEMBL document CHEMBL2311343, “Investigations into the synthesis, radiofluorination and conjugation of a new [¹⁸F]fluorocyclobutyl prosthetic group and its in vitro stability using a tyrosine model system” (Bioorg Med Chem, 2013).
